MIC, CLint scaled and half-life data for 17 molecules are collected here from ChEMBL document CHEMBL5338714, “Design, synthesis and biological evaluation of biphenyl-benzamides as potent FtsZ inhibitors” (Eur J Med Chem, 2022).

Data set [1] deals with Staphylococcus aureus. The data set can be described thus: Antibacterial activity against Staphylococcus aureus ATCC25923 assessed as bacterial growth inhibition incubated for 18 hrs by CLSI based broth microdilution method. The data set is classed as functional. The essentials:
(§1)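 CLSI broth microdilution. Log-phase bacteria in Mueller Hinton broth added to 2-fold serial dilutions spanning 128 to 0.25 or 2 to 0.004 µg/mL. Incubated aerobically for 18 h at 37 °C, then OD600 read. MIC is the lowest concentration giving ≥90% growth inhibition; three independent assays.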

Data set [2] relates to Bacillus subtilis. The experiment in a line: Antibacterial activity against Bacillus subtilis ATCC9372 assessed as bacterial growth inhibition incubated for 18 hrs by CLSI based broth microdilution method. The data set is classed as functional. In short, it runs like this: as §1
For data set [3], the system named is Staphylococcus aureus. The experiment in a line: Antibacterial activity against Staphylococcus aureus ATCC29213 assessed as bacterial growth inhibition incubated for 18 hrs by CLSI based broth microdilution method. It is filed as functional. In short, it runs like this:
as §1

The test system of data set [4] is Bacillus subtilis. The experiment in a line: Antibacterial activity against Bacillus subtilis 618 assessed as bacterial growth inhibition incubated for 18 hrs by CLSI based broth microdilution method. The data set is classed as functional. The essentials:
as §1

Data set [5] concerns Bacillus subtilis. The experiment in a line: Antibacterial activity against Bacillus subtilis BS01 assessed as bacterial growth inhibition incubated for 18 hrs by CLSI based broth microdilution method. It is filed as functional. The essentials: as §1
In data set [6] the test system is Bacillus subtilis. The experiment in a line: Antibacterial activity against Bacillus subtilis MG27 assessed as bacterial growth inhibition incubated for 18 hrs by CLSI based broth microdilution method. The data set is classed as functional. The essentials:
as §1

Data set [7] can be described thus: Metabolic stability in rat liver microsomes assessed as intrinsic clearance preincubated for 5 mins followed by NADPH addition measured upto 45 mins by LC/MS analysis. It is filed as ADME, Microsome. The note with it: time < 50 min, read-out: CLH. The essentials: (§2)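 Liver microsomes at 0.75 mg/mL final protein, with test article and NADPH regeneration system (6 mM) in 100 mM phosphate buffer, pH 7.4. Preincubated 5 min at 37 °C, then started with NADPH. Quenched with acetonitrile containing internal standard at 5, 15, 30 and 45 min, centrifuged, and percent remaining measured by LC/MS. Ketanserin served as reference.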

Data set [8] can be described thus: Metabolic stability in human liver microsomes assessed as intrinsic clearance preincubated for 5 mins followed by NADPH addition measured upto 45 mins by LC/MS analysis. The data set is classed as ADME, Microsome. The note with it: time < 50 min, read-out: CLH. In short, it runs like this: as §2
The nature of data set [9]: Metabolic stability in rat liver microsomes assessed as half life preincubated for 5 mins followed by NADPH addition measured upto 45 mins by LC/MS analysis. The note with it: time < 50 min. The data set is classed as ADME, Microsome. In short, it runs like this:
as §2

Data set [10] in a line: Metabolic stability in human liver microsomes assessed as half life preincubated for 5 mins followed by NADPH addition measured upto 45 mins by LC/MS analysis. The note with it: time < 50 min. It is filed as ADME, Microsome. In short, it runs like this:
as §2

Data set [11] is described as follows: Metabolic stability in mouse liver microsomes assessed as intrinsic clearance preincubated for 5 mins followed by NADPH addition measured upto 45 mins by LC/MS analysis. It is filed as ADME, Microsome. The note with it: time < 50 min, read-out: CLH. The essentials:
as §2

The nature of data set [12]: Metabolic stability in mouse liver microsomes assessed as half life preincubated for 5 mins followed by NADPH addition measured upto 45 mins by LC/MS analysis. It is filed as ADME, Microsome. The conditions noted are these: time < 50 min. The essentials:
as §2

In brackets after ≈: the same amount, converted by molar mass.

`CC(C)c1ccc(-c2cccc(COc3ccc(F)c(C(N)=O)c3F)c2)cc1`: the MIC with Staphylococcus aureus [1] was over 128 µg/mL; in the data set with Bacillus subtilis [2] it was 0.5 µg/mL (≈ 1.31 µM); in the data set on Staphylococcus aureus [3], over 128 µg/mL.
Consider `COc1ccc(-c2cccc(COc3ccc(F)c(C(N)=O)c3F)c2)cc1`, for which the MIC came to 1 µg/mL (≈ 2.71 µM) in the data set with Staphylococcus aureus [1], 0.25 µg/mL (≈ 0.677 µM) in the data set with Bacillus subtilis [2] and 2 µg/mL (≈ 5.41 µM) in the data set with Staphylococcus aureus [3].
As for `NC(=O)c1c(F)ccc(OCc2cccc(-c3ccc(Cl)cc3)c2)c1F`, the MIC in the data set with Staphylococcus aureus [1] was found to be 0.25 µg/mL (≈ 0.669 µM); in the data set on Bacillus subtilis [2], 0.063 µg/mL (≈ 0.169 µM); in the data set on Staphylococcus aureus [3] it was 0.25 µg/mL (≈ 0.669 µM).
For `Cc1cccc(-c2cccc(COc3ccc(F)c(C(N)=O)c3F)c2)c1`, the MIC with Staphylococcus aureus [1] was over 128 µg/mL; in the data set with Bacillus subtilis [2], 32 µg/mL (≈ 90.6 µM); in the data set on Staphylococcus aureus [3], over 128 µg/mL.
With `Cc1ccccc1-c1cccc(COc2ccc(F)c(C(N)=O)c2F)c1`, the results for the MIC in the data set with Staphylococcus aureus [1], with Bacillus subtilis [2] and in the data set with Staphylococcus aureus [3] were 1 µg/mL (≈ 2.83 µM), 0.25 µg/mL (≈ 0.707 µM) and 1 µg/mL (≈ 2.83 µM), respectively.
Take `NC(=O)c1c(F)ccc(OCc2cccc(-c3ccc(C(F)(F)F)cc3)c2)c1F`: the minimum inhibitory concentration (MIC) in the data set on Staphylococcus aureus [1] came to 1 µg/mL (≈ 2.45 µM); in the data set on Bacillus subtilis [2] it was 0.125 µg/mL (≈ 0.307 µM); with Staphylococcus aureus [3] it was 2 µg/mL (≈ 4.91 µM).
On to `CCc1ccc(-c2cccc(COc3ccc(F)c(C(N)=O)c3F)c2)cc1`, for which the MIC in the data set with Staphylococcus aureus [1] worked out at 0.5 µg/mL (≈ 1.36 µM); with Bacillus subtilis [2], 0.125 µg/mL (≈ 0.34 µM); in the data set on Staphylococcus aureus [3] it was 0.5 µg/mL (≈ 1.36 µM).
As for `NC(=O)c1c(F)ccc(OCc2cccc(-c3ccc(Cl)cc3Cl)c2)c1F`, the figures for the MIC in the data set with Staphylococcus aureus [1], in the data set on Bacillus subtilis [2] and in the data set with Staphylococcus aureus [3] were 0.25 µg/mL (≈ 0.612 µM), 0.031 µg/mL (≈ 0.0759 µM) and 0.25 µg/mL (≈ 0.612 µM), respectively.
Consider `NC(=O)c1c(F)ccc(OCc2cccc(-c3ccc(C(F)(F)F)cc3F)c2)c1F`, for which the MIC stood at 1 µg/mL (≈ 2.35 µM) in the data set with Staphylococcus aureus [1], 0.063 µg/mL (≈ 0.148 µM) in the data set on Bacillus subtilis [2] and 1 µg/mL (≈ 2.35 µM) in the data set on Staphylococcus aureus [3].
On to `NC(=O)c1c(F)ccc(OCc2cccc(-c3ccc(Cl)cc3F)c2)c1F`, for which the MIC in the data set with Bacillus subtilis [4] was 0.016 µg/mL (≈ 0.0408 µM); in the data set with Bacillus subtilis [5], 0.016 µg/mL (≈ 0.0408 µM); in the data set with Staphylococcus aureus [1] it was 0.5 µg/mL (≈ 1.28 µM); in the data set on Bacillus subtilis [2] it was 0.016 µg/mL (≈ 0.0408 µM); with Staphylococcus aureus [3] it was 0.5 µg/mL (≈ 1.28 µM); in the data set on Bacillus subtilis [6], 0.031 µg/mL (≈ 0.0791 µM).
As for `O=C(c1ccc(F)cc1)C1CCN(CCn2c(=O)[nH]c3ccccc3c2=O)CC1` [KETANSERIN], the results for the CLint scaled in data set [7], in [8] and in data set [11] were 171 mL/min/kg, 57.1 mL/min/kg and 637 mL/min/kg, respectively. In addition, the half-life is 14.5 min in data set [9], 30.4 min in [10] and 8.57 min in [12].
For the molecule `NC(=O)c1c(F)ccc(OCc2cc(Cl)cc(-c3ccc(C(F)(F)F)cc3)c2)c1F`, the MIC is over 128 µg/mL in the data set on Staphylococcus aureus [1], 1 µg/mL (≈ 2.26 µM) with Bacillus subtilis [2] and over 128 µg/mL in the data set with Staphylococcus aureus [3].
For the molecule `COc1cc(C(F)(F)F)ccc1-c1cccc(COc2ccc(F)c(C(N)=O)c2F)c1`, the values for the MIC in the data set with Staphylococcus aureus [1], in the data set with Bacillus subtilis [2] and with Staphylococcus aureus [3] were 1 µg/mL (≈ 2.29 µM), 0.063 µg/mL (≈ 0.144 µM) and 1 µg/mL (≈ 2.29 µM), respectively.
Turning to `NC(=O)c1c(F)ccc(OCc2cccc(-c3ccc(Cl)cc3C(F)(F)F)c2)c1F`, the MIC in the data set on Staphylococcus aureus [1] was 0.5 µg/mL (≈ 1.13 µM); with Bacillus subtilis [2] it was 0.125 µg/mL (≈ 0.283 µM); in the data set on Staphylococcus aureus [3] it was 0.5 µg/mL (≈ 1.13 µM).
Regarding `NC(=O)c1c(F)ccc(OCc2cccc(-c3ccc(C(F)(F)F)c(F)c3)c2)c1F`, the MIC in the data set with Staphylococcus aureus [1], in the data set on Bacillus subtilis [2] and with Staphylococcus aureus [3] was over 128 µg/mL throughout.
Turning to `NC(=O)c1cc(C(F)(F)F)ccc1-c1cccc(COc2ccc(F)c(C(N)=O)c2F)c1`, the MIC in the data set with Staphylococcus aureus [1], in the data set on Bacillus subtilis [2] and in the data set on Staphylococcus aureus [3] was over 128 µg/mL each time.
Regarding `CC(C)(C)c1ccc(-c2cccc(COc3ccc(F)c(C(N)=O)c3F)c2)cc1`, the MIC was over 128 µg/mL with Staphylococcus aureus [1], 2 µg/mL (≈ 5.06 µM) in the data set with Bacillus subtilis [2] and over 128 µg/mL in the data set on Staphylococcus aureus [3].
